Test results taken from article PMC9056317 (RSC Advances, 2020).
Where two headings read alike, the source gives them in different places.

What was measured:
MDA MB 231 cells = assay: MDA MB 231 proliferation MTT assay; assay type: cell-based; settings: for anti-proliferative effect in MDA MB 231: 100 μM, data not shown; for IC50: Homo sapiens, MDA-MB-231, 72 h, read-out: IC50 in MDA MB 231
Method in brief: (§1)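 MDA MB 231 cells (DMEM, 10% FBS, 37 °C, 5% CO2, split every 3–4 days) were plated at 2000 per well and incubated overnight, then the medium was replaced with test compound for 72 h. MTT was added for 4 h at 37 °C, and formazan was dissolved in DMSO. A570 was read with a 630 nm reference. IC50: 0.78–100 μM, non-linear regression of survival %.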

[1] = tested on: human glioblastoma cell line GBM6; assay: GBM6 proliferation MTT assay; assay type: cell-based; settings: for anti-proliferative activity in GBM6: 100 μM, MTT 72 hours after treatment; for IC50: Homo sapiens
Method in brief: as §1, with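 “GBM6” for “MDA MB 231”, “CO2)” for “CO2, split every 3–4 days)”, “1000” for “2000”, “reference. Single-dose screen: n = 3, normalised to control.” for “reference.”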

[2] = tested on: HCMV (Towne-BAC-GFP) strain; settings: read-out: reported IC50; reported value used to validate the assay; cited from earlier work
[3] = tested on: HCMV (Towne-BAC-GFP strain); assay type: cell-based, human cytomegalovirus; settings: HFF-1 cells pre-treated with 10 μM compound for 1 hour, HCMV MOI 3.0
Method in brief: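 HFF-1 cells were grown in DMEM with 10% FBS, sodium pyruvate and L-glutamine at 37 °C, 5% CO2. They were pre-treated for 1 h with test compound or DMSO control, then infected with Towne-BAC-GFP HCMV. GFP-positive infected cells were quantified by fluorescence microscopy.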

HFF-1 cells = assay: Cytotoxic assessment on HFF cells by trypan blue exclusion assay; assay type: cell-based, human; settings: 2× the IC50 concentrations, maintained on cells for 5 days
Method in brief: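 Confluent HFF-1 cells (DMEM, 10% FBS, 37 °C, 5% CO2) were treated with test compound or left untreated, then infected with HCMV (MOI 3.0) or left uninfected. At day 5, cells were trypsinised and mixed 1:1 with 0.4% trypan blue. Percent viable cells was read on an automated cell counter. Three independent experiments, SEM.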

[4] = GBM6, 72 h, read-out: IC 50 in GBM6
[5] = GBM6, read-out: IC50 (highest cytotoxicity)

In the case of `FC1C(c2ccc(Br)cc2)=NOC12CCCCO2` (stereo not drawn) [4l, 3-(4-Bromophenyl)-4-fluoro-1,6-dioxa-2-azaspiro[4.5]dec-2-ene], the “anti-proliferative effect in MDA MB 231” value (MDA MB 231 cells) is reported as “highest anti-proliferative effect”, the IC50 (MDA MB 231 cells) is reported as 68.2 µM and the “anti-proliferative activity in GBM6” value [1] is reported as “robust anti-proliferative activity”. The IC50 [1, 4] was 36.1 µM and the IC50 [1, 5] was 36 to 80 µM.

For `Nc1nc(O)c2ncn(COC(CO)CO)c2n1` [GCV, ganciclovir], the IC50 [2] is given as 5.2 µM.

For `FC1C(c2ccc(Cl)cc2)=NOC12CCCO2` (stereo not drawn) [4d, 3-(4-Chlorophenyl)-4-fluoro-1,6-dioxa-2-azaspiro[4.4]non-2-ene], the “reduction in GFP levels (mean fluorescence intensity, MFI)” value (“reduction in GFP levels” below) [3] was “significant reduction in MFI” and the “cytotoxicity on HFF cells” value (HFF-1 cells) was “did not show significant cytotoxicity”.

In the case of `O=C1CCC2(ON=C(c3c(Cl)cccc3Cl)C2F)O1` (stereo not drawn) [5f, 3-(2,6-Dichlorophenyl)-4-fluoro-1,6-dioxa-2-azaspiro[4.4]non-2-en-7-one], the “anti-proliferative effect in MDA MB 231” value (MDA MB 231 cells) is reported as “highest anti-proliferative effect”, the IC50 (MDA MB 231 cells) is reported as 79.8 µM and the “anti-proliferative activity in GBM6” value [1] is reported as “robust anti-proliferative activity”. The IC50 [1, 4] was 43.2 µM and the IC50 [1, 5] was 36 to 80 µM.

In the case of `O=[N+]([O-])c1ccc(C2=NOC3(CCCCO3)C2F)cc1` (stereo not drawn) [4o, 4-Fluoro-3-(4-nitrophenyl)-1,6-dioxa-2-azaspiro[4.5]dec-2-ene], the “reduction in GFP levels” value [3] is reported as “significant reduction in MFI”.

In the case of `FC1C(c2ccc(C(F)(F)F)cc2)=NOC12CCCCO2` (stereo not drawn) [4n, 4-Fluoro-3-(4-(trifluoromethyl)phenyl)-1,6-dioxa-2-azaspiro[4.5]dec-2-ene], the “reduction in GFP levels” value [3] is reported as “significant reduction in MFI” and the “cytotoxicity on HFF cells” value (HFF-1 cells) is reported as “did not show significant cytotoxicity”.

With `FC1C(c2ccccc2)=NOC12CCCCO2` (stereo not drawn) [4i, 4-Fluoro-3-phenyl-1,6-dioxa-2-azaspiro[4.5]dec-2-ene] the “reduction in GFP levels” value [3] was “significant reduction in MFI”.

For `O=[N+]([O-])c1ccc(C2=NOC3(CCCO3)C2F)cc1` (stereo not drawn) [4h, 4-Fluoro-3-(4-nitrophenyl)-1,6-dioxa-2-azaspiro[4.4]non-2-ene], the “reduction in GFP levels” value [3] was “significant reduction in MFI”.
